Source: ChEMBL document CHEMBL2311397, “Design and synthesis of cyclopropylamide analogues of combretastatin-A4 as novel microtubule-stabilizing agents” (J Med Chem, 2013)
pIC50: −log10 of the molar value.

What was measured:
Format in all cases: functional, cell-based
HeLa = test: Cytotoxicity against human HeLa cells after 48 hrs by MTT assay
Summary of the method: (§1)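 Log-phase cells (40000–50000 cells/mL) grown in DMEM with 10% fetal calf serum (5% CO2, 37 °C) and exposed 48 h to five concentrations, 3–5 replicates. Read-out was MTT with absorbance at 570 nm; IC50 reported as mean ± SD of three independent experiments. Resistant A549 and HeLa sublines were made by stepwise paclitaxel selection; resistance index = IC50(resistant)/IC50(sensitive).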

A549 = test: Cytotoxicity against human A549 cells after 48 hrs by MTT assay; summary of the method: as §1
K562 = test: Cytotoxicity against human K562 cells after 48 hrs by MTT assay; summary of the method: as §1
[1] = Cytotoxicity against human QGY cells after 48 hrs by MTT assay; summary of the method: as §1
SW480 = test: Cytotoxicity against human SW480 cells after 48 hrs by MTT assay; summary of the method: as §1

SMILES | pIC50 (HeLa; hela) | pIC50 (A549; a549) | pIC50 (K562; k562) | pIC50 ([1]; qgy) | pIC50 (SW480; sw480) | pIC50 (HeLa; Homo sapiens, HeLa, 48 h) | pIC50 (A549; Homo sapiens, A549, 48 h) | pIC50 (K562; Homo sapiens, K562, 48 h) | pIC50 ([1]; Homo sapiens, QGY, 48 h) | pIC50 (SW480; Homo sapiens, SW480, 48 h)
CCOC(=O)C1(C(=O)NCCc2cccc(F)c2)CC1c1cc(OC)c(OC)c(OC)c1 (trans isomer) | 4.24 | 4.19 | < 4.00 | < 4.00 | 4.10 |  |  |  |  | 
CCOC(=O)[C@]1(C(=O)Nc2ccccc2Cl)C[C@@H]1c1cc(OC)c(OC)c(OC)c1 |  |  |  |  |  | < 4.00 | 4.29 | 4.71 | 4.46 | < 4.00
CCOC(=O)[C@]1(C(=O)NCc2ccc(C)cc2)C[C@@H]1c1cc(OC)c(OC)c(OC)c1 |  |  |  |  |  | < 4.00 | 4.46 | 4.69 | < 4.00 | < 4.00
CCOC(=O)C1(C(=O)NCc2ccccc2)CC1c1cc(OC)c(OC)c(OC)c1 (cis isomer) |  |  |  |  |  | 4.33 | 4.10 | < 4.00 | < 4.00 | 4.05
CCOC(=O)[C@]1(C(=O)Nc2ccccc2)C[C@H]1c1cc(OC)c(OC)c(OC)c1 |  |  |  |  |  | < 4.00 | 4.43 | < 4.00 | < 4.00 | < 4.00
CCOC(=O)[C@@]1(C(=O)Nc2ccccc2Cl)C[C@@H]1c1cc(OC)c(OC)c(OC)c1 |  |  |  |  |  | < 4.00 | 4.54 | 4.31 | < 4.00 | 4.33
COc1cc([C@@H]2C[C@]2(CO)C(=O)NCc2ccc(C)cc2)cc(OC)c1OC |  |  |  |  |  | 4.76 | 4.98 | < 4.00 | 4.60 | 4.57
COc1cc([C@@H]2C[C@@]2(CO)C(=O)NCc2ccc(C)cc2)cc(OC)c1OC |  |  |  |  |  | 4.39 | 4.33 | < 4.00 | 4.23 | 4.12
CCOC(=O)C1(C(=O)Nc2ccc(OC)cc2)CC1c1cc(OC)c(OC)c(OC)c1 (cis isomer) |  |  |  |  |  | 4.09 | 4.21 | < 4.00 | 4.06 | 4.18
CCOC(=O)C1(C(=O)Nc2cccc(Cl)c2)CC1c1cc(OC)c(OC)c(OC)c1 (stereo in doubt; cis) | 4.45 |  |  | 4.33 |  |  | 4.59 | 4.28 |  | 4.43
CCOC(=O)C1(C(=O)NCc2ccc(F)cc2)CC1c1cc(OC)c(OC)c(OC)c1 (stereo in doubt) |  |  |  |  |  | 4.49 | 4.53 | 4.35 | 4.23 | 4.47
CCOC(=O)[C@@]1(C(=O)NCc2ccc(C)cc2)C[C@H]1c1cc(OC)c(OC)c(OC)c1 |  |  |  |  |  | 4.71 | 4.77 | < 4.00 | 4.58 | < 4.00
CCOC(=O)C1(C(=O)Nc2cccc(Cl)c2)CC1c1cc(OC)c(OC)c(OC)c1 (stereo in doubt; trans) | < 4.00 | 4.34 | < 4.00 | < 4.00 | 4.54 |  |  |  |  | 
CCOC(=O)C1(C(=O)Nc2ccc(F)cc2)CC1c1cc(OC)c(OC)c(OC)c1 (cis isomer) |  |  |  | 4.10 |  | 4.20 | 4.65 | 4.20 |  | 4.33
CCOC(=O)[C@@]1(C(=O)Nc2ccccc2Cl)C[C@H]1c1cc(OC)c(OC)c(OC)c1 |  |  |  |  |  | 4.84 | 4.75 | < 4.00 | 4.46 | 4.52
CCOC(=O)C1(C(=O)NCc2ccc(OC)cc2)CC1c1cc(OC)c(OC)c(OC)c1 (trans isomer) |  | 4.13 |  |  |  |  |  |  |  | 
COc1cc([C@@H]2C[C@@]2(CO)C(=O)Nc2ccccc2Cl)cc(OC)c1OC |  |  |  |  |  | 4.88 | 4.94 | 4.74 | 4.61 | 4.97
CCOC(=O)C1(C(=O)Nc2ccccc2[N+](=O)[O-])CC1c1cc(OC)c(OC)c(OC)c1 (trans isomer) | 4.45 | 4.51 | < 4.00 | < 4.00 | 4.50 |  |  |  |  | 

SMILES | pIC50 (HeLa; hela) | pIC50 (A549; a549) | pIC50 (K562; k562) | pIC50 ([1]; qgy) | pIC50 (SW480; sw480) | pIC50 (HeLa; Homo sapiens, HeLa, 48 h) | pIC50 (A549; Homo sapiens, A549, 48 h) | pIC50 (K562; Homo sapiens, K562, 48 h) | pIC50 ([1]; Homo sapiens, QGY, 48 h) | pIC50 (SW480; Homo sapiens, SW480, 48 h)
CCOC(=O)C1(C(=O)NCc2ccc(F)cc2)CC1c1cc(OC)c(OC)c(OC)c1 (trans isomer) | 4.56 | 4.47 | 4.37 | < 4.00 | 4.55 |  |  |  |  | 
CCOC(=O)C1(C(=O)NCc2ccccc2)CC1c1cc(OC)c(OC)c(OC)c1 (trans isomer) | 4.12 | < 4.00 |  |  | < 4.00 |  |  |  |  | 
CCOC(=O)C1(C(=O)NCc2ccc(OC)cc2)CC1c1cc(OC)c(OC)c(OC)c1 (cis isomer) |  |  |  |  |  | < 4.00 | < 4.00 | < 4.00 | < 4.00 | < 4.00
CCOC(=O)C1(C(=O)NCCc2ccccc2F)CC1c1cc(OC)c(OC)c(OC)c1 (trans isomer) | < 4.00 | 4.51 | 4.10 | 4.33 | 4.77 |  |  |  |  | 
COc1ccc(/C=C\c2cc(OC)c(OC)c(OC)c2)cc1O [COMBRETASTATIN A4] |  |  |  |  |  | 8.68 | 8.25 | 8.32 | 7.58 | 7.74
CCOC(=O)C1(C(=O)Nc2ccccc2Cl)CC1c1cc(OC)c(OC)c(OC)c1 (stereo in doubt; cis) | 4.66 |  | 4.38 |  | 4.57 |  | 4.74 |  | 4.44 | 
CCOC(=O)C1(C(=O)Nc2cccc([N+](=O)[O-])c2)CC1c1cc(OC)c(OC)c(OC)c1 (stereo in doubt; trans) | < 4.00 | 4.10 |  |  | 4.31 |  |  |  |  | 
CCOC(=O)C1(C(=O)NCc2ccc(C)cc2)CC1c1cc(OC)c(OC)c(OC)c1 (trans isomer) | 4.59 | 4.67 |  | 4.42 | < 4.00 |  |  |  |  | 
O=c1[nH]cc(F)c(=O)[nH]1 [FLUOROURACIL] |  |  |  |  |  | 3.85 | 4.25 | 3.94 | 3.90 | 3.80
COc1cc([C@H]2C[C@]2(CO)C(=O)Nc2ccccc2Cl)cc(OC)c1OC |  |  |  |  |  | 4.34 | 4.44 | < 4.00 | 4.39 | 4.40
CCOC(=O)C1(C(=O)Nc2ccccc2)CC1c1cc(OC)c(OC)c(OC)c1 (cis isomer) |  |  |  |  | 4.31 | < 4.00 | 4.50 | < 4.00 | 4.23 | 
COc1cc([C@H]2C[C@@]2(CO)C(=O)NCc2ccc(C)cc2)cc(OC)c1OC |  |  |  |  |  | < 4.00 | 4.20 | < 4.00 | < 4.00 | < 4.00
COc1cc([C@H]2C[C@@]2(CO)C(=O)Nc2ccccc2Cl)cc(OC)c1OC |  |  |  |  |  | < 4.00 | < 4.00 | < 4.00 | < 4.00 | < 4.00
COc1cc([C@H]2C[C@@]2(CO)C(=O)Nc2ccccc2)cc(OC)c1OC |  |  |  |  |  | < 4.00 | < 4.00 | < 4.00 | < 4.00 | < 4.00
CCOC(=O)C1(C(=O)Nc2ccc(OC)cc2)CC1c1cc(OC)c(OC)c(OC)c1 (stereo in doubt) | < 4.00 | < 4.00 |  | < 4.00 | < 4.00 |  |  |  |  | 
CCOC(=O)C1(C(=O)NCCc2ccc(F)cc2)CC1c1cc(OC)c(OC)c(OC)c1 (trans isomer) | 4.46 | < 4.00 |  |  | 4.39 |  |  |  |  | 
CCOC(=O)C1(C(=O)Nc2ccccc2)CC1c1cc(OC)c(OC)c(OC)c1 (trans isomer) |  | 4.31 |  | < 4.00 | < 4.00 |  |  |  |  | 
